Measurements from PMC3573876 (The Journal of antibiotics, 2012).

Assays:
[1] = tested on: epidermal growth factor receptor (EGFR); settings: cell-free ELISA assay; cited from earlier work
[2] = tested on: vascular endothelial growth factor receptor-1/fms-like tyrosine kinase-1 (VEGFR-1/Flt-1); settings: cell-free ELISA assay; cited from earlier work
[3] = tested on: human epidermal growth factor receptor-2 (HER2/ErbB-2); settings: cell-free ELISA assay; cited from earlier work
Cytotoxicity assay [4] = format: cell-based; settings: human, NCI-H460 large cell lung carcinoma cells
In short: (§1)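 Cells were exposed continuously to the test compound for 72 h, then stained with sulforhodamine B. IC50 was the concentration that reduced staining by 50% relative to untreated controls. Positive controls were run alongside. MCF-7 came from a cancer-centre stock, NCI-H460 from ATCC, and SF-268 from the NCI Developmental Therapeutics Program.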

Cytotoxicity assay [5] = format: cell-based; settings: human, SF-268 astrocytoma cells
In short: as §1

Cytotoxicity assay [6] = format: cell-based; settings: human, MCF-7 breast carcinoma cells
In short: as §1

[7] = tested on: activated p65 subunits of NF-κB in the nucleus of HeLa cells; experiment: ELISA based NF-κB p65 inhibitory assay; format: cell-based, human; settings: for IC50: read-out: NF-κB inhibitory activity IC50 values, p65 binding, HeLa cells, ELISA
EGFR tyrosine kinase = EGFR tyrosine kinase (Homo sapiens, UniProt P00533); experiment: EGFR enzymatic assay; format: biochemical; settings: read-out: EGFR inhibition IC50; luminescence kinase assay
A549 (adenocarcinoma) = settings: A549 human cell line; cited from earlier work
[8] = tested on: HepG2 (hepatocellular carcinoma); settings: HepG2 human cell line; cited from earlier work
Cytotoxicity assay [9] = format: cell-based; settings: human
Cytotoxicity assay [10] = format: cell-based; settings: human; remark: listed apart in the source

EGFR tyrosine kinase, sequence (P00533 25-1210): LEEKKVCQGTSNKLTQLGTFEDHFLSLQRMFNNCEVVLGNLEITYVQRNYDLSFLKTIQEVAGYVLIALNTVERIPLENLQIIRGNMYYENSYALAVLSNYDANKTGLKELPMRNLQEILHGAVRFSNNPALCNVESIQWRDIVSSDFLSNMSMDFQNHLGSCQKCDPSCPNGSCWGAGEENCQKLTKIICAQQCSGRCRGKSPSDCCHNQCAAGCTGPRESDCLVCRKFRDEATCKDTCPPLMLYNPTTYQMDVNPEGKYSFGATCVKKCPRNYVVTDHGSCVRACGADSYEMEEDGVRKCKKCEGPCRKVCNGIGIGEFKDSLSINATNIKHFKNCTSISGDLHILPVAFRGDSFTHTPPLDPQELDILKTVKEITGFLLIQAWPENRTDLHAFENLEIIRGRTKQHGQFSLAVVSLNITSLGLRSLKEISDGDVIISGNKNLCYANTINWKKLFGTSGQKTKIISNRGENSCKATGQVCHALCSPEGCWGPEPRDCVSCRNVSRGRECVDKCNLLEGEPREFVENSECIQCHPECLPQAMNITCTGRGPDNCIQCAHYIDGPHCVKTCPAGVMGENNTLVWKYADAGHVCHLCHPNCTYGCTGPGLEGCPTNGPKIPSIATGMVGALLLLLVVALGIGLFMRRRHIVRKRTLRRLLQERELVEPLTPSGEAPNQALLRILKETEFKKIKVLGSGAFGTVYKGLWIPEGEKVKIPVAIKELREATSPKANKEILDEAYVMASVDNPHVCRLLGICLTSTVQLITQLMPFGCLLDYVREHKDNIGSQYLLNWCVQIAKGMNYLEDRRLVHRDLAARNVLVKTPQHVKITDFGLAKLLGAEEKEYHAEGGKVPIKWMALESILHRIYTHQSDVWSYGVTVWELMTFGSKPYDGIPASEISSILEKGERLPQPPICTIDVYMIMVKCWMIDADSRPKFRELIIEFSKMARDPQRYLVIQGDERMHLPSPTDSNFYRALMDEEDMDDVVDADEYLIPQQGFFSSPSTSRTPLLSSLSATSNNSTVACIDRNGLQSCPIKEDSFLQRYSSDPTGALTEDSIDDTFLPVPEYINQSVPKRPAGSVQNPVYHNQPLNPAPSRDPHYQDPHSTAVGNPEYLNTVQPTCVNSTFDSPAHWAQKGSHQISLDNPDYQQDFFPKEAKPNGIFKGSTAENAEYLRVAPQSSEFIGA

Compound: CN1C(=O)[C@@]23C[C@]4([C@]56C[C@@]78SS[C@@](C)(C(=O)N7[C@H]5Nc5ccccc56)N(C)C8=O)c5ccccc5N[C@@H]4N2C(=O)[C@]1(C)SS3 [11,11′-Dideoxyverticillin]
- Tyrosine kinase inhibitory activity, EGFR [1]: nM range
- Tyrosine kinase inhibitory activity, VEGFR-1/Flt-1 [2]: nM range
- Tyrosine kinase inhibitory activity, HER2/ErbB-2 [3]: µM range

Compound: CC[C@@]1(O)C(=O)OCc2c1cc1n(c2=O)Cc2cc3ccccc3nc2-1 [Camptothecin]
- IC50 at 72 h (Cytotoxicity assay [4]): 10 nM
- IC50 at 72 h (Cytotoxicity assay [5]): 10 nM
- IC50 at 72 h (Cytotoxicity assay [6]): 130 nM

Compound: CC[C@@]12SS[C@]3(C(=O)N1C)[C@@H](O)C1(C45c6ccccc6N[C@@H]4N4C(=O)[C@]6([C@@H](C)O)SS[C@]4(C(=O)N6C)[C@H]5O)c4ccccc4N[C@@H]1N3C2=O (some centres unmarked) [Gliocladicillin C (4), gliocladicillin C]
- IC50 [7]: > 10000 nM
- IC50 (EGFR tyrosine kinase): > 10000 nM
- Cytotoxic activity on A549 (A549 (adenocarcinoma)): high cytotoxic activity
- Cytotoxic activity on HepG2 [8]: high cytotoxic activity

Compound: CC(O)[C@@]12SS[C@]3(C(=O)N1C)[C@@H](O)[C@]1([C@@]45c6ccccc6N[C@@H]4N4C(=O)[C@]6(C)SS[C@]4(C(=O)N6C)[C@H]5O)c4ccccc4N[C@@H]1N3C2=O (some centres unmarked) [Sch 52901 (2), Sch 52900]
- NF-κB assay activity (in words) [7]: sub-micromolar range
- IC50 [7]: 500 nM

Compound: COC(=O)[C@H]1[C@@H](O)[C@@]2(O)c3c(OC)cc(O[C@@H]4O[C@@H]([C@H](O)CO)CO[C@H]4OC)cc3O[C@@]2(c2ccc(OC)cc2)[C@@H]1c1ccccc1 [Silvestrol]
- IC50 (Cytotoxicity assay [9]): 10 nM
- IC50 (Cytotoxicity assay [10]): 10 nM

Compound: CN1C(=O)[C@]23SS[C@@]1(C)C(=O)N2[C@H]1Nc2ccccc2[C@@]1([C@@]12c4ccccc4N[C@@H]1N1C(=O)[C@@]4(C)SS[C@]1(C(=O)N4C)[C@H]2O)[C@@H]3O [Verticillin A (3), verticillin A]
- NF-κB assay activity (in words) [7]: sub-micromolar range
- IC50 [7]: 100 nM
- IC50 (EGFR tyrosine kinase): > 10000 nM

Compound: CC[C@@]12SS[C@]3(C(=O)N1C)[C@@H](O)[C@]1(C45c6ccccc6N[C@@H]4N4C(=O)[C@@]6(CC)SS[C@@]4(C(=O)N6C)[C@H]5O)c4ccccc4N[C@@H]1N3C2=O (some centres unmarked) [Verticillin H (1), verticillin H]
- IC50 [7]: > 10000 nM
- IC50 (EGFR tyrosine kinase): > 10000 nM

Compound: Sch 52901 [Sch 52900 (5)]
- IC50 [7]: > 10000 nM
